Measured values published in ChEMBL document CHEMBL1806465, “Synthesis and biological evaluation of 4-nitro-substituted 1,3-diaryltriazenes as a novel class of potent antitumor agents” (Eur J Med Chem, 2011).
Calls of active or inactive are those of the source. The calls are words filed in the database; no cut-off is given here.

Legend:
[1] = Therapeutic index, ratio IC50 for human Hep2 cells to IC50 for normal human fibroblasts; assay type: cell-based, HEp-2; details: Hep2 cells versus normal human fibroblasts, read-out: Ratio IC50
Summary of the method: (§1)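 IC50 values came from an MTT assay. Cells were seeded at 3000 per well and dosed the next day, with each concentration in quadruplicate. After 72 h at 37 °C, MTT (20 µg/well) was added for 4 h; formazan was dissolved in DMSO and read at 545 nm. Each experiment was done three times. Normal skin fibroblasts were used at 32 and 36 population doublings. T.I. = tumor-cell IC50 / fibroblast IC50.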

[2] = Therapeutic index, ratio IC50 for human RT112 cells to IC50 for normal human fibroblasts; assay type: cell-based, RT-112; details: RT112 cells versus normal human fibroblasts, read-out: Ratio IC50; summary of the method: as §1
RT-112 = assay: Cytotoxicity against human RT112 cells after 72 hrs by MTT assay; assay type: functional, cell-based; details: RT-112, 72 h
Summary of the method: (§2)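 MTT assay: 3000 cells/well seeded, compound added next day, each concentration in quadruplicate, 72 h at 37 °C; medium replaced with 20 µg MTT/well for 4 h, formazan dissolved in DMSO, OD 545 nm. […] Fibroblasts: normal skin fibroblasts from donor, DMEM/10% FBS, used at 32 and 36 population doublings.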

HeLa [3] = assay: Induction of Grp78 expression in human HeLa cells at 7 uM up to 8 hrs by Western blot analysis; assay type: functional, cell-based
Summary of the method: (§3)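 Logarithmically growing HeLa cells were exposed to varying concentrations for 48 h, or to 7 µM for varying times. Cell extracts were run on 10% SDS gels and transferred to nitrocellulose. Membranes were blocked in 5% milk and probed with anti-Grp78 (1:1000, overnight, 4 °C), then an HRP secondary (1:5000, 2 h, RT). Detection was by ECL, with ERK2 reprobing as the loading control.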

HeLa [4] = assay: Cell cycle arrest in human HeLa cells assessed as accumulation at subG1 phase after 24 to 72 hrs by propidium iodide staining -based flow cytometry; assay type: functional
Summary of the method: (§4)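 HeLa seeded at 100 000 cells/well, treated next day with 0.78, 7 or 21 µM for 24, 48 or 72 h. Adherent plus floating cells collected, PBS-washed, fixed overnight in 70% ethanol at −20 °C, RNase A 30 µg/ml 1 h RT, propidium iodide 16.7 µg/ml 30 min dark; DNA content by flow cytometry, phase percentages including subG1 reported.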

HeLa [5] = assay: Cell cycle arrest in human HeLa cells assessed as accumulation at G0/G1 phase at 0.78 uM after 72 hrs by propidium iodide staining -based flow cytometry (reference value: 66.9 %); assay type: functional; summary of the method: as §4
HeLa [6] = assay: Induction of CHOP expression in human HeLa cells at 7 uM after 16 to 48 hrs by Western blot analysis; assay type: functional, cell-based
Summary of the method: (§5)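 Log-phase HeLa exposed to a concentration series for 48 h, or to 7 µM over a time course. Extracts resolved on 10% SDS gels, blotted to nitrocellulose, blocked 5% milk; anti-CHOP 1:1000 in 5% BSA overnight at 4 °C, HRP secondary 1:5000 2 h RT, ECL detection; ERK2 reprobe as loading control.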

HeLa [7] = assay: Induction of apoptotis in human HeLa cells assessed as morphological changes at 7 uM after 48 hrs by acridine orange and […] staining based epifluorescent microscopic analysis; assay type: functional, cell-based
Summary of the method: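 After 48 h at 7 µM, adherent and floating HeLa cells were pooled and resuspended in medium. AO (15 µg/mL stock) and EtBr (50 µg/mL stock) were added. Under epifluorescence, apoptosis was scored from condensed chromatin and apoptotic bodies, which distinguish it from necrosis.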

MIA PaCa-2 = assay: Cytotoxicity against human MIAPaCa2 cells after 72 hrs by MTT assay; assay type: functional, cell-based; details: MIA PaCa-2, 72 h; summary of the method: as §2
HeLa [8] = assay: Cell cycle arrest in human HeLa cells assessed as accumulation at subG1 phase at 7 uM after 24 hrs by propidium iodide staining -based flow cytometry (reference value: 9.4 %); assay type: functional; summary of the method: as §4
[9] = Therapeutic index, ratio IC50 for human HeLa cells to IC50 for normal human fibroblasts; assay type: cell-based; details: HeLa cells versus normal human fibroblasts, read-out: Ratio IC50; summary of the method: as §1
HeLa [10] = assay: Induction of Grp78 expression in human HeLa cells at 0.09 to 7 uM after 48 hrs by Western blot analysis; assay type: functional, cell-based; summary of the method: as §3
HeLa [11] = assay: Cell cycle arrest in human HeLa cells assessed as accumulation at G2/M phase at 21 uM after 72 hrs by propidium iodide staining -based flow cytometry (reference value: 9.7 %); assay type: functional; summary of the method: as §4
HeLa [12] = assay: Cell cycle arrest in human HeLa cells assessed as accumulation at S phase at 21 uM after 72 hrs by propidium iodide staining -based flow cytometry (reference value: 23.5 %); assay type: functional; summary of the method: as §4
HeLa [13] = assay: Cell cycle arrest in human HeLa cells assessed as accumulation at G0/G1 phase at 7 uM after 24 hrs by propidium iodide staining -based flow cytometry (reference value: 60.6 %); assay type: functional; summary of the method: as §4
HEp-2 = assay: Cytotoxicity against human Hep2 cells after 72 hrs by MTT assay; assay type: functional, cell-based; details: HEp-2, 72 h; summary of the method: as §2
HeLa [14] = assay: Cell cycle arrest in human HeLa cells assessed as accumulation at subG1 phase at 7 uM after 48 hrs by propidium iodide staining -based flow cytometry (reference value: 8.5 %); assay type: functional; summary of the method: as §4
HeLa [15] = assay: Induction of CHOP expression in human HeLa cells at 0.09 to 7 uM after 48 hrs by Western blot analysis; assay type: functional, cell-based; summary of the method: as §5
HeLa [16] = assay: Cell cycle arrest in human HeLa cells assessed as accumulation at subG1 phase at 7 uM after 72 hrs by propidium iodide staining -based flow cytometry (reference value: 7.2 %); assay type: functional; summary of the method: as §4
HeLa [17] = assay: Cytotoxicity against human HeLa cells after 72 hrs by MTT assay; assay type: functional, cell-based
HeLa [18] = assay: Cell cycle arrest in human HeLa cells assessed as accumulation at S phase at 0.78 uM after 72 hrs by propidium iodide staining -based flow cytometry (reference value: 23.5 %); assay type: functional; summary of the method: as §4
HeLa [19] = assay: Induction of apoptotis in human HeLa cells assessed as cleavage of apoptotic protein PARP at 7 uM after 48 hrs by Western blot analysis; assay type: functional, cell-based
Summary of the method: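 HeLa cells were treated for 48 h at 7 µM and analysed by Western blot (10% SDS gels, nitrocellulose, HRP secondary, ECL, ERK2 loading control) for cleavage of apoptotic proteins. Antibodies: anti-PARP 1:4000; anti-caspase-3 and anti-caspase-8 1:1000; rabbit polyclonal anti-caspase-9 1:1000.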

HeLa [20] = assay: Cell cycle arrest in human HeLa cells assessed as accumulation at S phase at 7 uM after 72 hrs by propidium iodide staining -based flow cytometry (reference value: 23.5 %); assay type: functional; summary of the method: as §4
[21] = Therapeutic index, ratio IC50 for human SW480 cells to IC50 for normal human fibroblasts; assay type: cell-based; details: SW480 cells versus normal human fibroblasts, read-out: Ratio IC50; summary of the method: as §1
HeLa [22] = assay: Cell cycle arrest in human HeLa cells assessed as accumulation at S phase at 7 uM after 24 hrs by propidium iodide staining -based flow cytometry (reference value: 27.7 %); assay type: functional; summary of the method: as §4
HeLa [23] = assay: Cell cycle arrest in human HeLa cells assessed as accumulation at G0/G1 phase at 0.78 uM after 48 hrs by propidium iodide staining -based flow cytometry (reference value: 63.8 %); assay type: functional; summary of the method: as §4
HeLa [24] = assay: Cell cycle arrest in human HeLa cells assessed as accumulation at G2/M phase at 21 uM after 48 hrs by propidium iodide staining -based flow cytometry (reference value: 9.9 %); assay type: functional; summary of the method: as §4

## CC(=O)N(/N=N/c1ccc([N+](=O)[O-])cc1Cl)c1ccc([N+](=O)[O-])cc1Cl
[1]
  selectivity ratio: 0.044
[2]
  selectivity ratio: 0.514
RT-112
  IC50: 7200 nM
HeLa [3]
  Activity: inactive
HeLa [4]
  Activity: Dose-dependent effect
HeLa [5]
  Activity: 59.1%
HeLa [6]
  Activity: Active
HeLa [7]
  Activity: Active
MIA PaCa-2
  IC50: 520 nM
HeLa [8]
  Activity: 13.2%
[9]
  selectivity ratio: 0.045
HeLa [10]
  Activity: Active
HeLa [11]
  Activity: 8.4%
HeLa [12]
  Activity: 12.6%
HeLa [13]
  Activity: 69.3%
HEp-2
  IC50: 620 nM
HeLa [14]
  Activity: 23.8%
HeLa [15]
  Activity: Active
HeLa [16]
  Activity: 33%
HeLa [17]
  IC50: 630 nM
HeLa [18]
  Activity: 32.5%
HeLa [19]
  Activity: Active
HeLa [20]
  Activity: 15.2%
[21]
  selectivity ratio: 0.038
HeLa [22]
  Activity: 20.8%
HeLa [23]
  Activity: 74.5%
HeLa [24]
  Activity: 11.9%
